High-throughput results: PubChem, Broad Institute
E-sel inducer – induces E-selectin expression in human endothelial cells | HUVEC E-selectin immunofluorescence imaging; normalized: neutral wells 0, TNF-alpha wells 100 | activation, % at 7.58 µM | actives 0.37% (n = 260,000) | AID 686992;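 active = mean E-selectin-positive cell signal at least 10% of the positive control, reached in at least 60% of replicates, without over 20% cell loss; inconclusive = no rule given, readout overlaps actives, possibly toxicity-flagged; inactive = the rest, including those meeting only one limit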
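System: HUVEC / Compound: single concentration / Signal: immunofluorescence imaging / Read-out: percent E-selectin-positive cells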
DENV2 CPE – DENV2-induced cell death inhibition | DENV2-infected cells, cytopathic effect rescue, plate reader | CPE inhibition, % at 9.99 µM | actives 1.7% (n = 350,000); in the data active = CPE inhibition above about 20%, passing the limit was not always enough; inconclusive = no clear call, values can overlap the other calls; tested in BHK-21 cells
SIRT5 inh – inhibitors of human sirtuin-5 desuccinylase. Purified SirT5, succinyl-peptide AMC, trypsin-coupled fluorescence. inhibition, % at 15 µM. actives 1.1% (n = 330,000). AID 652115; in the data active = inhibition above about 15%; inconclusive = no clear call, values can overlap the other calls
Target sequence (Q9NXA8 whole entry, looked up): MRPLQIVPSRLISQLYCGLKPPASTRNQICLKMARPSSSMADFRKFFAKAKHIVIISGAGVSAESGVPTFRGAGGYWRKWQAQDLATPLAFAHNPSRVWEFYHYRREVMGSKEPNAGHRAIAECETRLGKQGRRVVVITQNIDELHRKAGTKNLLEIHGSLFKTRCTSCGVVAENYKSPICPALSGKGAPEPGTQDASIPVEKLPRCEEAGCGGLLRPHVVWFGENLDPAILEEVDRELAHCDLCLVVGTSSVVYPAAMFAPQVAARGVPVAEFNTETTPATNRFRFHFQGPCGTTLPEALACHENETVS
Each line names hits and unclear results; the compound was inactive in the other large screens; ! = a repeat was not active. Only some compounds are listed: those with a hit (about 2.8% of all), similar ones and a draw of the others.

CCCC(=O)Nc1ccc2c(c1)C(=O)N(C)C[C@H](OC)[C@@H](C)CN(C(=O)C1CCCC1)[C@@H](C)CO2	none
O=C(CNC(=O)c1ccccc1F)NCCN1C(=O)S/C(=C\c2ccccc2Cl)C1=O	DENV2 CPE 81 (no result: E-sel inducer)
CCCc1c(C(=O)N/N=C/c2ccoc2)nnn1-c1nonc1N	DENV2 CPE 20.8
C[C@@H]1CCCCO[C@H](CN(C)C(=O)Cc2ccccc2)[C@H](C)CN([C@H](C)CO)C(=O)c2cc(NS(=O)(=O)c3ccccc3)ccc2O1	SIRT5 inh 16
CC(C)N(Cc1ccccc1)C(=O)COC(=O)C1CCN(c2ccc(C(F)(F)F)cn2)CC1	DENV2 CPE inconclusive (no result: E-sel inducer)
CCCNC(=O)C[C@H]1CC[C@@H]2[C@H](COC[C@@H](O)CN2C(=O)C2CCOCC2)O1	DENV2 CPE inconclusive
C[C@H](CO)N1C[C@H](C)[C@@H](CN(C)S(=O)(=O)c2cccs2)Oc2c(NS(C)(=O)=O)cccc2C1=O	none (no result: E-sel inducer)
COc1ccccc1S(=O)(=O)N[C@@H]1CC[C@H](CC(=O)NCc2cc(F)cc(F)c2)O[C@H]1CO	none
COc1cccc(C(O)c2nc(/C=C/c3ccccc3)cs2)c1 (centres undefined)	none (no result: SIRT5 inh)
CN(C)C(=O)c1cccc(-c2ccc3n(c2=O)C[C@@H]2N[C@H]3[C@H](C(=O)NC3CCC3)[C@H]2CO)c1	none
COc1ccc(NC(=O)N(C)C[C@H]2Oc3cc(-c4cccc(C(=O)N(C)C)c4)ccc3S(=O)(=O)N([C@@H](C)CO)C[C@H]2C)cc1	none (no result: SIRT5 inh)
CCN(CC(=O)Nc1ccccc1OC)CC(=O)Nc1sccc1C#N	SIRT5 inh 15
COc1ccc(-c2ccc([C@H]3[C@H](CO)N4C(=O)CN(C(=O)c5ccccn5)C[C@@H]34)cc2)cc1	none
O=C(O)c1cccc(NC(=O)c2cn(-c3ccccc3)nc2-c2ccncc2)c1	none
C[C@@H]1CCCCO[C@H](CN(C)S(=O)(=O)c2ccc(Cl)cc2)[C@@H](C)CN([C@H](C)CO)C(=O)c2cc(NC(=O)C3CCCCC3)ccc2O1	none
CN1CCN(C(=O)C[C@H]2C=C[C@H](NC(=O)c3ccc4c(c3)OCO4)[C@H](CO)O2)CC1	none
COc1ccccc1N1CCN(C2CCCN(C(=O)c3ccoc3C)C2)CC1 (centres undefined)	none
C[C@H](CO)N1C[C@H](C)[C@@H](CN(C)S(=O)(=O)c2ccccc2)Oc2ccc(NC(=O)Nc3ccc(C(F)(F)F)cc3)cc2CC1=O	DENV2 CPE 65, SIRT5 inh 19
C[C@@H]1CCCCO[C@H](CN(C)Cc2ccc(C(=O)O)cc2)[C@H](C)CN([C@@H](C)CO)C(=O)c2cc(NC(=O)Nc3ccc4c(c3)OCO4)ccc2O1	none
O=C(c1ccccc1)N1CC2(C1)[C@@H](c1ccccc1)[C@@H](CO)N2CC1CC1	DENV2 CPE 21
O=C(NC[C@@H]1CC[C@@H]2[C@@H](CN2Cc2ccc(Oc3ccccc3)cc2)O1)C1CCOCC1	none (no result: E-sel inducer)
CCCN=C1N(CC)C[C@@H]2[C@@H]3C(=O)N(C)C(=O)[C@@H]3[C@](CC)(C(=O)OC)N12	DENV2 CPE 28 (no result: E-sel inducer)
O=C(Nc1ccc(Cl)c(Cl)c1)N[C@H]1CC[C@H](CCn2cc(C3CCCCC3)nn2)O[C@@H]1CO	none
C[C@@]12C(=O)N(CCc3c[nH]c4ccccc34)CC(=O)N1[C@H]1c3ccccc3OC[C@@H]1[C@@H]2c1ccccc1	DENV2 CPE 54 (no result: SIRT5 inh)
CC(C)(C)NC(=O)C(C1CC1)n1c(-c2ccccc2)nc2ccccc21 (centres undefined)	none
C=CCOC(=O)C1=C[C@@H](c2ccc(C(F)(F)F)cc2)[C@H](CCCO)[C@@H](OCC)O1	DENV2 CPE 36!
O=C(C[C@@H]1CC[C@@H]2[C@H](COC[C@@H](O)CN2Cc2ccc3c(c2)OCO3)O1)N1CCOCC1	SIRT5 inh 27
Cc1ccccc1OCC(=O)Nc1ccc(N2CCOCC2)cc1N1CCOCC1	none (no result: E-sel inducer)
CSCCC(c1nnnn1-c1c(C)cccc1C)N1CCN(C/C=C/c2ccccc2)CC1 (centres undefined)	none (no result: E-sel inducer)
OC[C@@H]1[C@H](c2ccc(-c3cccnc3)cc2)[C@@H]2CN(CC3CCOCC3)CCCCN12	none (no result: E-sel inducer)
CC(C)(C)c1ccc(S(=O)(=O)NC(=O)C2(C)CCN2C(=O)CC2CCCCC2)cc1 (centres undefined)	none
O=S(=O)(N[C@H]1CC[C@H](CCn2cc(-c3ccccn3)nn2)O[C@@H]1CO)c1cccc(Cl)c1	none
COc1cc(/C=C2/NC(=O)NC2=O)cc(Br)c1OCc1ccc(C(=O)O)cc1	SIRT5 inh 15.2 (no result: E-sel inducer)
C[C@@H]1CN([C@H](C)CO)C(=O)c2cc(NS(=O)(=O)c3ccccc3)ccc2O[C@@H](C)CCCCO[C@@H]1CN(C)S(=O)(=O)c1ccc(Cl)cc1	none
CO[C@@H]1CN(C)C(=O)c2cc(NC(=O)Nc3cccc(F)c3)ccc2OC[C@H](C)N(C(=O)C2CC2)C[C@@H]1C	none (no result: DENV2 CPE, SIRT5 inh)
CCCNC(=O)N1C[C@@H]2[C@H](c3ccccc31)[C@H](CO)N2C(=O)c1ccncc1	DENV2 CPE 25
O=C(C[C@H]1CC[C@@H]2[C@H](COC[C@@H](O)CN2CC2CCCCC2)O1)NCC1CC1	none
CC1C=NC(S(=O)(=O)N2CC[C@@H]3[C@H]2c2cc(-c4cccc(F)c4)ccc2N(C)[C@H]3CO)=N1 (some centres undefined)	none
COc1ccc(Cl)cc1-c1cc(C(=O)Nc2ccccc2)[nH]n1	none (no result: SIRT5 inh)
COC(=O)[C@@]1(Sc2ccc(C)cc2)CC(=O)N[C@@H]1c1ccccc1	none
COC(=O)c1ccc(N2C(=O)CC(SCC(=O)Nc3ccc(OC)cc3)C2=O)cc1 (centres undefined)	E-sel inducer 57.9
COc1ccc(S(=O)(=O)NN(C)C(=O)c2nn(-c3ccccc3)ccc2=O)cc1	E-sel inducer 27
C[C@H](CO)N1C[C@H](C)[C@@H](CN(C)Cc2ccc(Oc3ccccc3)cc2)Oc2ccc(NS(=O)(=O)c3ccc(Cl)cc3)cc2CC1=O	SIRT5 inh 19
CN1CC(=O)N2[C@H]3c4ccccc4OC[C@@H]3[C@H](c3ccccc3)[C@]2(C)C1=O	none
C[C@@H]1CN([C@@H](C)CO)S(=O)(=O)c2ccc(Br)cc2O[C@@H]1CN(C)S(=O)(=O)c1cn(C)cn1	DENV2 CPE 23.6!
C[C@@H]1CN([C@H](C)CO)C(=O)Cc2cc(NC(=O)Cc3ccccc3)ccc2O[C@H]1CN(C)S(=O)(=O)c1ccc(F)cc1	none
Cc1ccc(-c2cnc3c(c2)C(=O)N([C@H](C)CO)C[C@@H](C)[C@@H](CN(C)C)O3)cc1	none
O=C(C[C@H]1C=C[C@@H](NS(=O)(=O)c2ccccc2)[C@H](CO)O1)NCc1ccc(Cl)c(Cl)c1	none
C[C@H]1CN([C@@H](C)CO)S(=O)(=O)c2ccc(C3=CCCCC3)cc2O[C@H]1CN(C)C(=O)c1ccncc1	none
O=C(Nc1ccc(C(=O)O)cc1)Nc1ccc([N+](=O)[O-])cc1	none
Cc1ccc2c(c1)c1c3n2CCN(CC(O)CNC(C)C)C3CCC1 (centres undefined)	none
CCCC(=O)Nc1ccc2c(c1)C(=O)N(C)C[C@@H](OC)[C@H](C)CN(C(=O)CC)[C@H](C)CO2	none (no result: DENV2 CPE, SIRT5 inh)
COc1cc(OC)cc(C(=O)N2CCC(N3CCN(c4ccccc4OC)CC3)CC2)c1	SIRT5 inh 24
CCc1ccc(S(=O)(=O)c2ccc(-n3nc(C)cc3N)cc2)cc1	SIRT5 inh 112 (no result: E-sel inducer)
COc1cc(=O)[nH]c(SC(C)C(=O)Nc2cccc3ccccc23)n1 (centres undefined)	SIRT5 inh 75 (no result: E-sel inducer)
C[C@H]1CN([C@@H](C)CO)C(=O)c2cc(NS(=O)(=O)c3ccccc3)ccc2O[C@@H]1CN(C)Cc1ccc(-c2ccccc2)cc1	none
